Test results published in ChEMBL document CHEMBL1134075, “Synthesis and hydrolytic stability studies of albendazole carrier prodrugs” (Bioorg Med Chem Lett, 2001).

Tests used:
[1] = Partition coefficient (logP); type: physicochemical; conditions: octanol/water
Procedure, shortened: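 Determined by RP-HPLC. log K = log[(tr − t0)/t0], with t0 the elution time of methanol. log K0 at 0% methanol was obtained by linear regression of log K versus percent methanol, using standards.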

[2] = Half life of the at pH 7.4; type: ADME
Procedure, shortened: (§1)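 Buffer hydrolysis at 37 °C in HCl, acetate, phosphate or borate buffers. Methanolic stock was added to preheated buffer in screw-capped tubes, giving about 4×10^-4 M final (1% methanol). Samples were taken at intervals and chromatographed immediately by HPLC. First-order k_obs came from the slope of log % formed albendazole versus time, and t1/2 = 0.693/k_obs.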

[3] = First order rate constant, k was determined at pH 2; type: ADME; procedure, shortened: as §1
[4] = First order rate constant, k was determined at pH 4; type: ADME; procedure, shortened: as §1
[5] = First order rate constant, k was determined at pH 9; type: ADME; procedure, shortened: as §1
[6] = Half life of the at pH 5.0; type: ADME; procedure, shortened: as §1
[7] = First order rate constant, k was determined at pH 8; type: ADME; procedure, shortened: as §1
[8] = Half life of the in human plasma; type: ADME, cell-free
Procedure, shortened: (§2)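 Incubation at 37 °C in 80% human plasma, initial 4×10^-4 M (1% methanol). Plasma samples withdrawn at various times were extracted on a C18 cartridge, and appearance of albendazole was followed by HPLC. First-order k_obs came from the slope of log % formed albendazole versus time, and t1/2 = 0.693/k_obs. Mean ± SD.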

[9] = First order rate constant, k was determined at pH 5; type: ADME; procedure, shortened: as §1
[10] = First order rate constant, k was determined in human plasma; type: ADME, cell-free; procedure, shortened: as §2
[11] = First order rate constant, k was determined in pig liver Esterase; type: ADME, tissue-based, Sus scrofa
Procedure, shortened: (§3)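 Pig liver esterase used in place of plasma, at 37 °C with initial 4×10^-4 M (1% methanol). Samples were C18-extracted over time and albendazole formation was tracked by HPLC. k_obs was taken from the slope of log % formed albendazole versus time, and t1/2 = 0.693/k_obs. Mean ± SD.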

[12] = First order rate constant, k was determined at pH 3; type: ADME; procedure, shortened: as §1
[13] = First order rate constant, k was determined at pH 6; type: ADME; procedure, shortened: as §1
[14] = First order rate constant, k was determined at pH 5.0; type: ADME; procedure, shortened: as §1
[15] = Half life of the in pig liver Esterase; type: ADME, Sus scrofa; procedure, shortened: as §3
[16] = First order rate constant, k was determined at pH 1; type: ADME; procedure, shortened: as §1
[17] = First order rate constant, k was determined at pH 7.4; type: ADME; procedure, shortened: as §1

## CCCSc1ccc2c(c1)nc(NC(=O)OC)n2C(C)=O
[1]
  logP: 2.82

## CCCSc1ccc2c(c1)nc(NC(=O)OC)n2COC(=O)c1ccc(N)cc1.Cl
[2]
  half-life: 2.05 h
[3]
  k: 0.2826 min⁻¹
[4]
  k: 0.0087 min⁻¹
[1]
  logP: 2.91
[5]
  k: 8 min⁻¹
[6]
  half-life: 3.84 h
[7]
  k: 1.8066 min⁻¹
[8]
  half-life: 0.929 h
[9]
  k: 0.003 min⁻¹
[10]
  k: 12.43 10e-3 min-1
[11]
  k: 15.29 10e-3 min-1
[12]
  k: 0.0323 min⁻¹
[13]
  k: 0.0036 min⁻¹
[14]
  k: 3.01 10e-3 min-1
[15]
  half-life: 0.755 h
[16]
  k: 0.3203 min⁻¹

## CCCSc1ccc2c(c1)nc(NC(=O)OC)n2C(=O)CC
[1]
  logP: 3.17

## CCCSc1ccc2c(c1)nc(NC(=O)OC)n2C(=O)OCC
[2]
  half-life: 2.02 h
[17]
  k: 5.73 10e-3 min-1
[1]
  logP: 3.92
[6]
  half-life: 5.27 h
[8]
  half-life: 0.139 h
[10]
  k: 83.29 10e-3 min-1
[11]
  k: 100.14 10e-3 min-1
[14]
  k: 2.19 10e-3 min-1
[15]
  half-life: 0.115 h

## CCCSc1ccc2c(c1)nc(NC(=O)OC)n2C(=O)CCC
[1]
  logP: 3.92

## CCCSc1ccc2nc(NC(=O)OC)[nH]c2c1 [ALBENDAZOLE]
[1]
  logP: 3.07

## CCCSc1ccc2nc(NC(=O)OC)n(C(=O)OCC)c2c1
[2]
  half-life: 2 h
[17]
  k: 5.78 10e-3 min-1
[1]
  logP: 3.19
[6]
  half-life: 2.74 h
[8]
  half-life: 0.12 h
[10]
  k: 96.33 10e-3 min-1
[11]
  k: 99.14 10e-3 min-1
[14]
  k: 4.21 10e-3 min-1
[15]
  half-life: 0.117 h
